Results: ChEMBL document CHEMBL1155452, “Oncocin (VDKPPYLPRPRPPRRIYNR-NH2): a novel antibacterial peptide optimized against gram-negative human pathogens” (J Med Chem, 2010)

Assays:
[1] = system: Escherichia coli; experiment: Antibacterial activity against Escherichia coli BL21 AI after 20 hrs by broth microdilution assay; format: functional
How it was run: (§1)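 Nutrient-broth overnight cultures diluted in 1% TSB; E. coli BL21AI 7.5 × 10^5 cells/well, M. luteus ATCC 10240 2 × 10^6 cells/well. Peptides serially 2-fold diluted in 1% TSB from 128 to typically 0.5 μg/mL. Incubation at 37 °C; A595 read after 20 ± 2 h. MIC is the lowest concentration with absorbance not above medium only. Triplicate.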

[2] = system: Micrococcus luteus; experiment: Antibacterial activity against Micrococcus luteus ATCC 10240 after 20 hrs by broth microdilution assay; format: functional; conditions: ATCC 10240, 20 h; how it was run: as §1
[3] = system: SH-SY5Y; experiment: Cytotoxicity against human SH-SY5Y cells at 600 ug/ml after 24 hrs by MTT assay; format: cell-based
How it was run: (§2)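 HeLa (1.5 × 10^4/well, seeded overnight) or SH-SY5Y (2 × 10^4/well, differentiated 5 days with 10 μM trans-retinoic acid) in DMEM/Ham's F-12 with 5% or 15% FBS. Peptide added at 600 μg/mL for 24 h at 37 °C, 5% CO2. MTT 0.5 mg/mL for 4 h, then SDS/HCl for 16 h; A590 read against 650 nm. Normalized to PBS (100%); DMSO 12% as positive control.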

[4] = system: HeLa; experiment: Cytotoxicity against human HeLa cells at 600 ug/ml after 24 hrs by MTT assay; format: cell-based; how it was run: as §2

MIC [1] | MIC [2] | Compound | Activity [3] | Activity [4]
8 µg/mL | 16 µg/mL | H-VDKPPYLPRPRPPRRIYNRN-OH |  | 
64 µg/mL | 128 µg/mL | H-VDKPPYLPRPRPPRRIYN-OH |  | 
128 µg/mL | 64 µg/mL | H-VDKPPYLPRPTPPRRIYNNR-OH |  | 
 |  | H-GKPRPYSPRPTSHPRPIRV-OH [DROSOCIN] | Non-toxic | Non-toxic
 |  | CC[C@H](C)[C@H](NC(=O)[C@H](Cc1ccc(O)cc1)NC(=O)[C@@H](NC(=O)[C@@H]1CCCN1C(=O)[C@H](CCCNC(=N)N)NC(=O)[C@H](CC(N)=O)NC(=O)[C@H](CC(N)=O)NC(=O)CN)C(C)C)C(=O)N1CCC[C@H]1C(=O)N[C@@H](CCC(N)=O)C(=O)N1CCC[C@H]1C(=O)N[C@@H](CCCNC(=N)N)C(=O)N1CCC[C@H]1C(=O)N1CCC[C@H]1C(=O)N[C@@H](Cc1cnc[nH]1)C(=O)N1CCC[C@H]1C(=O)N[C@@H](CCCNC(=N)N)C(=O)N[C@@H](CC(C)C)C(=O)O [APIDAECIN] | Non-toxic | Non-toxic
128 µg/mL | 64 µg/mL | H-VDKPPYLPRPPPPRRIYNNR-OH |  | 
